From BindingDB's records for doi:10.1021/acs.jmedchem.9b00634 (2019)
pIC50: −log10 of the molar value. *1 amine or outer side, *2 acyl side, *3 side chain or, on linkers, in order; H or OH if unused. Where a SMILES comes first, the peptide text is derived from it. The star is where a group is joined. NH(CH2)3O(βDGlc) = OC[C@H]1O[C@@H](OCCCN*)[C@H](O)[C@@H](O)[C@@H]1O; Glutaryl = O=C(CCCC(=O)[*:2])[*:1]

Tests used:
[1] = Binding affinity to GLUT1 in human L02 cells assessed as cytotoxicity by measuring reduction in cell viability measured after 24 hrs by CCK8 assay
[2] = Binding affinity to GLUT1 in human MDA-MB-231 cells assessed as cytotoxicity by measuring reduction in cell viability measured after 24 hrs by CCK8 assay
[3] = Binding affinity to GLUT1 in human NCI-H1437 cells assessed as cytotoxicity by measuring reduction in cell viability measured after 24 hrs by CCK8 assay
[4] = Binding affinity to GLUT1 in human HGC27 cells assessed as cytotoxicity by measuring reduction in cell viability measured after 24 hrs by CCK8 assay
[5] = Binding affinity to GLUT1 in human NCI-H460 cells assessed as cytotoxicity by measuring reduction in cell viability measured after 24 hrs by CCK8 assay
[6] = Binding affinity to GLUT1 in human PC3 cells assessed as cytotoxicity by measuring reduction in cell viability measured after 24 hrs by CCK8 assay
[7] = Binding affinity to GLUT1 in human A549 cells assessed as cytotoxicity by measuring reduction in cell viability measured after 24 hrs by CCK8 assay
[8] = molecular target: T1, Solute carrier family 2, facilitated glucose transporter member 1 (Homo sapiens, UniProt P11166); experiment: Binding affinity to GLUT1 in human A549 cells assessed as cytotoxicity by measuring reduction in cell viability measured after 24 hrs by CCK8 assay
T1 sequence (P11166 whole entry): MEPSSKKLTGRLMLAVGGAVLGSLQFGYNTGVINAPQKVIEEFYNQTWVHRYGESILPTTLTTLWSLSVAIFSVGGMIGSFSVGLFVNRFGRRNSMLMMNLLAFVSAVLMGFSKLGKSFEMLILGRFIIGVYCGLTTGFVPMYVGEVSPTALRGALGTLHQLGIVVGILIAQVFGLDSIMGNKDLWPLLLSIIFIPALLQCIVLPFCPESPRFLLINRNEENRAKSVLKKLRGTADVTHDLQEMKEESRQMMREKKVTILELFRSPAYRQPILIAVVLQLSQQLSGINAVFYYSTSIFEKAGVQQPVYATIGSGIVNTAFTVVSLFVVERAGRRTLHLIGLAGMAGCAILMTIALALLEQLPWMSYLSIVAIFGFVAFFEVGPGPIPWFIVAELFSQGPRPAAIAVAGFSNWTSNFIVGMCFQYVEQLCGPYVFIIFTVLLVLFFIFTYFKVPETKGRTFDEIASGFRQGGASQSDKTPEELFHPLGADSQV
Procedure, shortened: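 Cells (A549, H460, H1437, PC-3, HGC-27, MDA-MB-231, HEK-293T, L-02) seeded at about 2×10^3/well and grown overnight. Treated 24 h with a peptide concentration series in serum-free medium. Viability by CCK-8; IC50 taken as 50% inhibition versus untreated cells. Average of three experiments, each in triplicate.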

SMILES | pIC50 [1] | pIC50 [2] | pIC50 [3] | pIC50 [4] | pIC50 [5] | pIC50 [6] | pIC50 [7] | pIC50 [8]
CC[C@H](C)[C@H](NC(=O)[C@H](Cc1ccccc1)NC(=O)[C@H](CCCNC(=N)N)NC(=O)[C@H](C)NC(=O)[C@@H](NC(=O)[C@H](CO)NC(=O)[C@H](CCCNC(=N)N)NC(=O)[C@H](CCSC)NC(=O)[C@H](C)NC(=O)[C@H](CCCNC(=N)N)NC(=O)[C@H](Cc1ccccc1)NC(=O)[C@H](Cc1c[nH]c2ccccc12)NC(=O)CNC(=O)[C@@H](N)CCCNC(=N)N)[C@@H](C)CC)C(=O)N[C@@H](C)C(=O)N[C@@H](CCCNC(=N)N)C(=O)N[C@@H](CCC(=O)O)C(=O)N[C@@H](CCCNC(=N)N)C(=O)N[C@@H](CC(C)C)C(=O)N[C@@H](CCCNC(=N)N)C(=O)N[C@@H](CCC(=O)O)C(=O)N[C@@H](Cc1cnc[nH]1)C(=O)N[C@@H](CC(C)C)C(=O)O (H-RGWFRAMRSIARFIARERLREHL-OH) | 4.90 | 4.98 | 4.78 | 4.90 | 4.89 | 4.81 | 4.84 | –
CC[C@H](C)[C@H](NC(=O)[C@H](Cc1ccccc1)NC(=O)[C@H](CCCNC(=N)N)NC(=O)[C@H](C)NC(=O)[C@@H](NC(=O)[C@H](CO)NC(=O)[C@H](CCCNC(=N)N)NC(=O)[C@H](CCSC)NC(=O)[C@H](C)NC(=O)[C@H](CCCNC(=N)N)NC(=O)[C@H](Cc1ccccc1)NC(=O)[C@H](Cc1c[nH]c2ccccc12)NC(=O)CNC(=O)[C@H](CCCNC(=N)N)NC(=O)CCCC(=O)NCCCO[C@@H]1O[C@H](CO)[C@@H](O)[C@H](O)[C@H]1O)[C@@H](C)CC)C(=O)N[C@@H](C)C(=O)N[C@@H](CCCNC(=N)N)C(=O)N[C@@H](CCC(=O)O)C(=O)N[C@@H](CCCNC(=N)N)C(=O)N[C@@H](CC(C)C)C(=O)N[C@@H](CCCNC(=N)N)C(=O)N[C@@H](CCC(=O)O)C(=O)N[C@@H](Cc1cnc[nH]1)C(=O)N[C@@H](CC(C)C)C(=O)O ({NH(CH2)3O(βDGlc)-Glutaryl}-RGWFRAMRSIARFIARERLREHL-OH) | 4.59 | 5.00 | – | 4.90 | 5.07 | 5.16 | – | 5.02
